This note sets out measurements from ChEMBL document CHEMBL4376856, “Discovery of N-(4-Aminobutyl)-N'-(2-methoxyethyl)guanidine as the First Selective, Nonamino Acid, Catalytic Site Inhibitor of Human Dimethylarginine Dimethylaminohydrolase-1 (hDDAH-1)” (J Med Chem, 2020).

Data set [1] concerns the target T1, N(G),N(G)-dimethylarginine dimethylaminohydrolase 1 (Homo sapiens, UniProt O94760). The data set can be described thus: Inhibition of 6xHis-tagged recombinant human DDAH1 expressed in Escherichia coli BL21 cells using NMMA as substrate measured after 30 mins by colder reagent based microplate reader assay. In outline:
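Ki against hDDAH-1, given as the mean ± SD of at least two independent experiments.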

In data set [2] the target is Nitric oxide synthase 1 (Homo sapiens) (UniProt P29475). The data set can be described thus: Inhibition of neuronal NOS (unknown origin) assessed as formation of methemoglobin from oxyhemoglobin at 1 mM using L-arginine as substrate in presence of oxyhemoglobin and NADPH by UV-vis spectrophotometry relative to control. In outline:
(§1)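 Each enzyme (arginase, nNOS, eNOS, iNOS) tested with inhibitor at 1 mM; percent inhibition given as the mean ± SD of at least three independent experiments.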

Data set [3] has as its target Nitric oxide synthase, inducible (Homo sapiens) (UniProt P35228). The data set can be described thus: Inhibition of iNOS (unknown origin) assessed as formation of methemoglobin from oxyhemoglobin at 1 mM using L-arginine as substrate in presence of oxyhemoglobin and NADPH by UV-vis spectrophotometry relative to control. In outline: as §1
For data set [4], the target named is T2, Arginase-1 (Bos taurus) (UniProt Q2KJ64).
T2 sequence (whole entry): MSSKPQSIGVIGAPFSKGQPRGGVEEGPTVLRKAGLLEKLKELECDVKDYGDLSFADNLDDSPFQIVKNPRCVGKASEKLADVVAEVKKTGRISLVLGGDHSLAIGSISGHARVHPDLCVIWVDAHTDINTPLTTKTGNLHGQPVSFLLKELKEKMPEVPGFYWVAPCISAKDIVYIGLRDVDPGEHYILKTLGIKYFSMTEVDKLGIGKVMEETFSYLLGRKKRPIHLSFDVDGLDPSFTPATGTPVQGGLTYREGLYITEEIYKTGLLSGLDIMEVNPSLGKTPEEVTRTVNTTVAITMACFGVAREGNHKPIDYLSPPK
The data set can be described thus: Inhibition of bovine liver arginase at 1 mM using L-arginine as substrate measured after 30 mins by colder reagent based microplate reader assay relative to control. In short, it runs like this:
as §1

Data set [5] deals with T3, Nitric oxide synthase 3 (Homo sapiens) (UniProt P29474).
T3 sequence (whole entry): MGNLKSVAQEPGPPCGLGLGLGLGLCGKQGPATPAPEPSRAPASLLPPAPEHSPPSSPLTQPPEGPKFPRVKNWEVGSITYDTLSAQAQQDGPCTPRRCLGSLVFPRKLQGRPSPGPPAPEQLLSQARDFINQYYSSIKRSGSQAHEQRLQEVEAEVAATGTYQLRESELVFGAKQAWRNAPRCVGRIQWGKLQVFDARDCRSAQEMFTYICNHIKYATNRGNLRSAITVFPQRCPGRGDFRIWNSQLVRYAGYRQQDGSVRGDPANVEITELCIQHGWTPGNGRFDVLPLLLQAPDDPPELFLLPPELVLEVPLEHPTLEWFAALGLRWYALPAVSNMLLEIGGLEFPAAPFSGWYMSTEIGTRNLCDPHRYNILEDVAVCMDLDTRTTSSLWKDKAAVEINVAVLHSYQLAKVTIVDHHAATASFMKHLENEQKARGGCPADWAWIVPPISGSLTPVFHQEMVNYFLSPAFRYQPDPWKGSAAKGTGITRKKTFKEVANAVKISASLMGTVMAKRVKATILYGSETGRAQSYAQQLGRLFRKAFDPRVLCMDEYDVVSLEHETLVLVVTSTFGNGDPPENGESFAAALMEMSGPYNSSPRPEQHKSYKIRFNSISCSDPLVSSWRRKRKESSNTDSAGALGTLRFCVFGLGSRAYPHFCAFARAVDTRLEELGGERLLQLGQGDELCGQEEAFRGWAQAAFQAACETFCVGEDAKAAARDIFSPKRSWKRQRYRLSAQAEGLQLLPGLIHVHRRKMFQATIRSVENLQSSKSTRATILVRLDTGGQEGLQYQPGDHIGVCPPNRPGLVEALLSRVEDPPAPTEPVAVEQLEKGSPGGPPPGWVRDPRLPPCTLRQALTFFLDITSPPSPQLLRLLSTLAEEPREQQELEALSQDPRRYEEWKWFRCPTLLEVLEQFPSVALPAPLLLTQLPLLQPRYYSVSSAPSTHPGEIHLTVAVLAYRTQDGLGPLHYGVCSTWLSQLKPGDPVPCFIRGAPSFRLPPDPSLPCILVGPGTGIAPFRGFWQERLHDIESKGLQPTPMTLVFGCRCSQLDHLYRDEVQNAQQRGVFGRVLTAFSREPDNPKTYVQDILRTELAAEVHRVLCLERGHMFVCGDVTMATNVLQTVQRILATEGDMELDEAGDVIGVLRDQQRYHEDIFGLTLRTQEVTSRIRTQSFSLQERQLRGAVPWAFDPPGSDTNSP
In words: Inhibition of endothelial NOS (unknown origin) assessed as formation of methemoglobin from oxyhemoglobin at 1 mM using L-arginine as substrate in presence of oxyhemoglobin and NADPH by UV-vis spectrophotometry relative to control. In outline: as §1

The target in data set [6] is T4, Mitochondrial amidoxime reducing component 2 (Homo sapiens, UniProt Q969Z3).
T4 sequence (Q969Z3 whole entry): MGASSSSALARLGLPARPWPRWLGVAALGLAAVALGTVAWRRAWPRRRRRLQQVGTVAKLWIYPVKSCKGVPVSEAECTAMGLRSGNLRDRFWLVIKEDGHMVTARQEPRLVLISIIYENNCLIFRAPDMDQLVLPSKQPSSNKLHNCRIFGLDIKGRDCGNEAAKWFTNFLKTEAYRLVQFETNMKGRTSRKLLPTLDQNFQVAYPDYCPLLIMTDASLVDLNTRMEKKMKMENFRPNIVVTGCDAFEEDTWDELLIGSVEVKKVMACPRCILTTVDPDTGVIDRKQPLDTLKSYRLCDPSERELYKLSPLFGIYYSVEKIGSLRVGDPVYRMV
The data set can be described thus: Substrate activity at human recombinant mARC2 expressed in Escherichia coli assessed as enzyme-mediated N-(4-Aminobutyl)-N'-(2-methoxyethyl)guanidine formation at 3 mM and pH 6 preincubated for 3 mins followed by NADH addition measured after 20 mins under aerobic conditions by RP-HPLC analysis. The settings on record: pH 6, 20 min, 3000 µM. The class given is ADME. In outline: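 Incubation used the reconstituted, heterologously expressed human mARC-2 N-reductive system. The guanidine product was measured by HPLC after precolumn derivatization with o-phthalaldehyde.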

A short description of data set [7]: Chemical stability of compound at 250 uM in phosphate buffer at pH 2 to 9 and 37 degree C after 24 hrs by RP-HPLC analysis. The class given is physicochemical. The settings on record: pH 2, 24 h.
The subject of data set [8] is HEK-293T. In words: Cytotoxicity against human HEK293T cells assessed as effect on cell viability by measuring ATP content at 0.1 to 1000 uM incubated for overnight by CellTiter-Glo luminescent analysis. The class given is cell-based.
Data set [9] in a line: Prodrug conversion in porcine liver mitochondria assessed as N-(4-Aminobutyl)-N'-(2-methoxyethyl)guanidine formation at 3 mM and pH 6 preincubated for 3 mins followed by NADH addition measured after 20 mins under aerobic conditions by RP-HPLC analysis. The class given is ADME, Sus scrofa. The settings on record: pig, pH 6, 20 min, 3000 µM. In short, it runs like this: (§2)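 Prodrug incubated with porcine liver subcellular fractions (homogenate, mitochondria, outer mitochondrial membrane vesicles). The formed guanidine was quantified by HPLC after precolumn o-phthalaldehyde derivatization. Data are means ± SD of biological triplicates.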

Data set [10] can be described thus: Prodrug conversion in porcine liver mitochondrial membrane vesicles assessed as N-(4-Aminobutyl)-N'-(2-methoxyethyl)guanidine formation at 3 mM and pH 6 preincubated for 3 mins followed by NADH addition measured after 20 mins under aerobic conditions by RP-HPLC analysis. As to conditions: pig, pH 6, 20 min, 3000 µM; call rule not given here. The class given is ADME, cell membranes, Sus scrofa, Mitochondrial membrane vesicle. In outline:
as §2

A short description of data set [11]: Prodrug conversion in porcine liver homogenate assessed as formation of N-(4-Aminobutyl)-N'-(2-methoxyethyl)guanidine formation at 3 mM and pH 6 preincubated for 3 mins followed by NADH addition measured after 20 mins under aerobic conditions by RP-HPLC analysis. The class given is ADME, tissue-based, Sus scrofa. The settings on record: pig, tissue homogenate, pH 6, 20 min, 3000 µM. In short, it runs like this: as §2

In data set [12] the test system is HEK-293T. The data set can be described thus: Cytotoxicity against human HEK293T cells assessed as effect on cell number at 0.1 to 1000 uM incubated for overnight by DAPI staining based analysis.
In data set [13] the target is T1, N(G),N(G)-dimethylarginine dimethylaminohydrolase 1. The data set can be described thus: Inhibition of 6xHis-tagged recombinant human DDAH1 expressed in Escherichia coli BL21 cells at 1 mM using NMMA as substrate measured after 30 mins by colder reagent based microplate reader assay.

T1 sequence (O94760 whole entry): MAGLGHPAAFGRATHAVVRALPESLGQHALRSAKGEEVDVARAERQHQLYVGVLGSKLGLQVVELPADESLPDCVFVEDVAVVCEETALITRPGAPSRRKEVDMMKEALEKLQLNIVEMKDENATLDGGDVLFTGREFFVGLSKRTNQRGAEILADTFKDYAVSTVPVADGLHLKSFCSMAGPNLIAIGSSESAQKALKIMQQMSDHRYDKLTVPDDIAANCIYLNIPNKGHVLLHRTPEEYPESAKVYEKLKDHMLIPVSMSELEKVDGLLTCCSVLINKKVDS
Nitric oxide synthase, inducible (Homo sapiens), sequence (P35228 whole entry): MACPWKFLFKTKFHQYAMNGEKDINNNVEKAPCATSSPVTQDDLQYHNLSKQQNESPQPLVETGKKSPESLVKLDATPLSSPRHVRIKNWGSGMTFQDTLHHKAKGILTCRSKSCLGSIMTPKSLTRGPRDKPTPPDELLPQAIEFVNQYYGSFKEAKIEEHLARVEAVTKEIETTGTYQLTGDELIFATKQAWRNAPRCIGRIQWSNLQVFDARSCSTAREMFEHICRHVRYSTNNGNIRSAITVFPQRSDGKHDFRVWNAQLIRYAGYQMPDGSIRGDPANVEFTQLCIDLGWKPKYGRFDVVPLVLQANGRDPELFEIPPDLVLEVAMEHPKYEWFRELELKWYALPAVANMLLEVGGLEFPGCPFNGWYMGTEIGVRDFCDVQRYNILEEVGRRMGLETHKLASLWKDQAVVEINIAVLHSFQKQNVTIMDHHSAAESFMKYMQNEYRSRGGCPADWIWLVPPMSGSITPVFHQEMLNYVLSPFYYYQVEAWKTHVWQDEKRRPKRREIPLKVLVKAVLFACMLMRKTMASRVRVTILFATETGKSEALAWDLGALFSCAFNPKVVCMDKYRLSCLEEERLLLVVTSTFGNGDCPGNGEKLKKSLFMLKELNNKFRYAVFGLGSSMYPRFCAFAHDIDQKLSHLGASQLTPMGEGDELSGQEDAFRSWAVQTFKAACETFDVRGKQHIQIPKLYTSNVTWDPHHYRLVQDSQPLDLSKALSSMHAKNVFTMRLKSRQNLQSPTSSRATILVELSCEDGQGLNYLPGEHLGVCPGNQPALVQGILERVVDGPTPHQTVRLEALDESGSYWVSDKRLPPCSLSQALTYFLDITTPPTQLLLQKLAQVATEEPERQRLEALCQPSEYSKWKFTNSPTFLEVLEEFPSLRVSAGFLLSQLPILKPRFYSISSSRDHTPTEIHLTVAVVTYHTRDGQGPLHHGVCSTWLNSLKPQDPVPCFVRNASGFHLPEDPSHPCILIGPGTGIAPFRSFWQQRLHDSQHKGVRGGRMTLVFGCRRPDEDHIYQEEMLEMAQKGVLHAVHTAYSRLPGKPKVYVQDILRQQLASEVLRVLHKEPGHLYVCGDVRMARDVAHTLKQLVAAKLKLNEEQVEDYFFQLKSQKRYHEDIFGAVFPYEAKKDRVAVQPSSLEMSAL
Nitric oxide synthase 1 (Homo sapiens), sequence (P29475 whole entry): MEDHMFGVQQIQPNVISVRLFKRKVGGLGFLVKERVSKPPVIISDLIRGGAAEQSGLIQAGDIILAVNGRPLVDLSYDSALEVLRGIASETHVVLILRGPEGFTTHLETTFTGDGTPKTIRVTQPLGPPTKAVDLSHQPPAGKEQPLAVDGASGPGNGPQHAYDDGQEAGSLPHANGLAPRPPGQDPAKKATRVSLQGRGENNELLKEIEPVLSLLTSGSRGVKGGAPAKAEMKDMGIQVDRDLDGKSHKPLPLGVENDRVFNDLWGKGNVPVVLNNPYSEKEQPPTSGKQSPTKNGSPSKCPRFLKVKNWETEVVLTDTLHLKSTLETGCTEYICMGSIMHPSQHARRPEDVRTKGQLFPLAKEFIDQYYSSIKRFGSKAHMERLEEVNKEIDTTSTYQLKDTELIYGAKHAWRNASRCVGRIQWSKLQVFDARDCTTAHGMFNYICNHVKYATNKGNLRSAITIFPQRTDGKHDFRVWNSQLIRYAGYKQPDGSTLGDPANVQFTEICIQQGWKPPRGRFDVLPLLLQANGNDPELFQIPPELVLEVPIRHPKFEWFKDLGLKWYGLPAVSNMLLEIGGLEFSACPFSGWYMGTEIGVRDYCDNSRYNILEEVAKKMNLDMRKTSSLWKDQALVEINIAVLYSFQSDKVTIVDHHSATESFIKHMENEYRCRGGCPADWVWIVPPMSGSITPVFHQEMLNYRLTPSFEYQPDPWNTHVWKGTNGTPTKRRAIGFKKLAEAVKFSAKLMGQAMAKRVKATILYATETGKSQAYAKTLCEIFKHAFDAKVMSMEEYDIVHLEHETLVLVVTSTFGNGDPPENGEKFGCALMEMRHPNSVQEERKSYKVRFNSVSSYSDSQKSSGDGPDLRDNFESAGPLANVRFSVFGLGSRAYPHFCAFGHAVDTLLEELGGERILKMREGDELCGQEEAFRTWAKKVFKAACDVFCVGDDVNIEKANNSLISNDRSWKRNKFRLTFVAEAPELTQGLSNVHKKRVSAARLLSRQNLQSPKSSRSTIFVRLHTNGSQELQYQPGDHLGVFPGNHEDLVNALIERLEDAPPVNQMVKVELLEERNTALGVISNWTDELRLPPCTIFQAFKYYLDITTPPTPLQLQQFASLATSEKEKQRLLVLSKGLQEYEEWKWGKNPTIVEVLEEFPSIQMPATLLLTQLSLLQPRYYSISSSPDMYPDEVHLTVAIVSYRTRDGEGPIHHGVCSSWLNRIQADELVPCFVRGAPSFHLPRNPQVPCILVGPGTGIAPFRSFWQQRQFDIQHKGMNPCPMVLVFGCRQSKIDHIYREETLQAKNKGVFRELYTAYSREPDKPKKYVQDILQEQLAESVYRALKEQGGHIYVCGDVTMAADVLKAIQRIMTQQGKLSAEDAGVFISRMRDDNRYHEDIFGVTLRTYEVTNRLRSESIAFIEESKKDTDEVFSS

Turning to `N=C(CCl)NCCC[C@H](N)C(=O)O`, the Ki in data set [1] stood at 1.3 µM.

Consider `COCC(=N)NCCC[C@H](N)C(=O)O`, for which the inhibition in [2] was 93%; in data set [3], 75%; in data set [4], 22%; in [5], 89%. Moreover, in data set [1], the inhibitory constant (Ki) worked out at 73 µM.

Turning to `COCCNC(=N)NCCC[C@H](N)C(=O)NS(C)(=O)=O`, in data set [1], the inhibitory constant (Ki) stood at 1 µM.

Consider `COCCC(=N)NCCCCN`, for which the inhibition came to 19% in data set [2], 16% in data set [3], 22% in data set [4] and 28% in data set [5]. For the same compound, the Ki in [1] came to 1450 µM.

As for `C=CCCNC(=N)NCCC[C@H](N)C(=O)O`, the inhibition in data set [4] is 70%.

Regarding `C=CCC(=N)NCCCCN`, the inhibition in data set [2] turned out to be 99%; in [3], 100%; in data set [4], 6%; in data set [5], 56%. In data set [1], the Ki was found to be 768 µM.

Consider `C=CCCNC(=N)NCCCCN`, for which the inhibition is 5% in data set [2], 23% in data set [3], 0% in data set [4] and 35% in data set [5]. Also, the Ki in data set [1] is 59 µM.

For `COCCCC(=N)NCCC[C@H](N)C(=O)O`, the inhibition in [2] worked out at 35%; in [3], 26%; in [4], 20%; in [5], 29%. Besides, the Ki in data set [1] was determined as 156 µM.

For `COCC(=N)NCCCCN`, the inhibition in data set [2] was determined as 78%; in data set [3] it was 42%; in data set [4], 21%; in data set [5] it was 44%. In addition, the Ki in data set [1] stood at 983 µM.

Turning to `COCCN/C(=N/O)NCCCCN`, the values for the Activity result in data set [6], in data set [8] and in data set [12] were “Active”, “Non-Toxic” and “Non-Toxic”, respectively. Further, the Stability result in data set [7] is “Stable”. The Drug metabolism entry in data set [9], in data set [10] and in data set [11] was “Metabolite_Detected” throughout.

For the compound `C=CCC(=N)NCCC[C@H](N)C(=O)O`, in data set [4], the inhibition is 76%.

In the case of `COCCNC(=N)NCCC(C)C`, the inhibition in [2] amounted to 0%; in [3] it was 4%; in [4], 20%; in data set [5], 19%. Also, in data set [1], the inhibition constant Ki turned out to be 2760 µM.

Consider `COCCNC(=N)NCCCCC(=O)O`, for which the inhibition was found to be 5% in [2], 2% in data set [3], 35% in data set [4] and 13% in data set [5]. In addition, in [1], the Ki amounted to 489 µM.

Consider `COCCCC(=N)NCC[C@H](N)C(=O)O`, for which the inhibition in data set [2], in [3], in data set [4], in data set [5] and in [13] was below 20% throughout.

Regarding `COCCNC(=N)NCCCCN`, the Activity result in data set [8] and in data set [12] was “Non-Toxic” throughout. Also, the inhibition turned out to be 0% in data set [2], 0% in data set [3], 11% in data set [4] and 13% in data set [5].

Regarding `COCCCC(=N)NCCCCN`, the inhibition in data set [2] is 7%; in data set [3] it was 15%; in data set [4] it was 14%; in [5] it was 36%; in data set [13], below 20%.

As for `CCCCCNC(=N)NCCOC`, the inhibition in data set [2] was 0%; in data set [3] it was 21%; in data set [4], 15%; in data set [5], 0%. In [1], the Ki worked out at 2810 µM.

For the compound `COCCNC(=N)NCCC[C@H](N)C(=O)O`, the inhibition is 0% in data set [3] and 29% in data set [4].

For the compound `COCCC(=N)NCCC[C@H](N)C(=O)O`, the inhibition in data set [2] worked out at 65%; in data set [3] it was 50%; in data set [4], 43%; in [5] it was 54%. The inhibition constant (Ki) in [1] came out at 9 µM.

One may read the Ki as the dissociation constant of the complex between target and ligand, obtained from inhibition or displacement. As usually defined, the inhibition is the share of the control response that was lost under treatment.
